Columns and labels:
[1] = Cmax in BALB/c mouse at 20 mg/kg, po by LC-MS/MS analysis; assay type: ADME, organism-based; parameters: dose 20 mg/kg, route oral; conditions: in vivo
Summary of the method: (§1)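 BALB/c mice were dosed IV at 1 mg/kg or orally at 20 mg/kg. Plasma Cmax, Tmax, total AUC and half-life were determined for each route.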

[2] = Tmax in BALB/c mouse at 20 mg/kg, po by LC-MS/MS analysis; assay type: ADME, organism-based; conditions: in vivo; summary of the method: as §1
[3] = Half life in BALB/c mouse at 1 mg/kg, iv by LC-MS/MS analysis; assay type: ADME, organism-based; conditions: in vivo; summary of the method: as §1
Cytochrome P450 2D6 = Cytochrome P450 2D6 (Homo sapiens, UniProt P10635); assay: Inhibition of recombinant human microsomal CYP2D6 expressed in baculovirus infected BTI-TN-5B1-4 cell microsomes using CYP/Luciferin as substrate pre-incubated for 30 mins followed by NADPH regeneration mixture addition and measured after 30 mins by Promega P450-Glo assay; assay type: ADME
Chain of Cytochrome P450 2D6 (P10635 whole entry): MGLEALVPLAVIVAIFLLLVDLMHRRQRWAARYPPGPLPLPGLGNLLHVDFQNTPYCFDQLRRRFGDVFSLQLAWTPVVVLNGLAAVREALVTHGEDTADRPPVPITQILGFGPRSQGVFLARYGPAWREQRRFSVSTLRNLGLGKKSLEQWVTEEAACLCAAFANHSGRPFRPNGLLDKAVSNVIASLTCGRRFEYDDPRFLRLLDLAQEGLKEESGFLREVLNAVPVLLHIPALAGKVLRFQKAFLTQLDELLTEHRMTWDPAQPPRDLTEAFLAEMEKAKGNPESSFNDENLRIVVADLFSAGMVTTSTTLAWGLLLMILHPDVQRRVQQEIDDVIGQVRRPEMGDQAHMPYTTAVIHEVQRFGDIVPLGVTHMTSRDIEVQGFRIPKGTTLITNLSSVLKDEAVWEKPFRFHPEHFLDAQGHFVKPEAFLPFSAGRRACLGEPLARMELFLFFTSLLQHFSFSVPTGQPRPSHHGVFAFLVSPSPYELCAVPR

Albumin [4] = biological target: T1, Albumin (Homo sapiens, UniProt P02768); assay: Binding affinity to HSA assessed as absorption maxima for free monomer at 1.25 uM to 11.25 uM by UV-visible spectrophotometry; assay type: ADME; conditions: isolated protein
T1 sequence (P02768 whole entry): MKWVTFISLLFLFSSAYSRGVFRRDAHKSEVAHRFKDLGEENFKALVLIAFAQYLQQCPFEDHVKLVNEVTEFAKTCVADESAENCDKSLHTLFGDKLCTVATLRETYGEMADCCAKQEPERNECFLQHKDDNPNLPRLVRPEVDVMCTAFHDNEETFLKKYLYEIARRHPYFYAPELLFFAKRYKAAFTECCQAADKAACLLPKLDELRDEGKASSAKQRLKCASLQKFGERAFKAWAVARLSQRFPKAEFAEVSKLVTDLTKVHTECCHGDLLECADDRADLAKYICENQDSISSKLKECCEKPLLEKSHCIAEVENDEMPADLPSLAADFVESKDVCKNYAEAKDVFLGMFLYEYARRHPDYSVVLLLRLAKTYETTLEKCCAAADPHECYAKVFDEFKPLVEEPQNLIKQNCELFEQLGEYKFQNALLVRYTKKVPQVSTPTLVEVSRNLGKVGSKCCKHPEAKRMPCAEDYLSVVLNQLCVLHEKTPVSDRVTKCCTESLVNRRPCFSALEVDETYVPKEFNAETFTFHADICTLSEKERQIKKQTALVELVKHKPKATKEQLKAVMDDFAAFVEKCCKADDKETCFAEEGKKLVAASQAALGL
Summary of the method: (§2)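 Compound in aqueous phosphate buffer, pH 8, at 1.25 to 11.25 μM. Absorption and fluorescence emission spectra were recorded without and with human serum albumin (HSA), with HSA added stepwise. The monomer/dimer equilibrium constant was obtained by fitting the absorption data at 20 °C.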

[5] = Cytotoxicity against human THP1 cells by MTT assay; assay type: cell-based, THP-1
Albumin [6] = biological target: T1, Albumin; assay: Binding affinity to HSA assessed as monomer/HSA equilibrium binding constant at 11.25 uM by spectroflurometry; assay type: ADME; conditions: isolated protein; summary of the method: as §2
Cytochrome P450 2C9 = Cytochrome P450 2C9 (Homo sapiens, UniProt P11712); assay: Inhibition of recombinant human microsomal CYP2C9 expressed in baculovirus infected BTI-TN-5B1-4 cell microsomes using CYP/Luciferin as substrate pre-incubated for 30 mins followed by NADPH regeneration mixture addition and measured after 30 mins by Promega P450-Glo assay; assay type: ADME
Chain of Cytochrome P450 2C9 (P11712 whole entry): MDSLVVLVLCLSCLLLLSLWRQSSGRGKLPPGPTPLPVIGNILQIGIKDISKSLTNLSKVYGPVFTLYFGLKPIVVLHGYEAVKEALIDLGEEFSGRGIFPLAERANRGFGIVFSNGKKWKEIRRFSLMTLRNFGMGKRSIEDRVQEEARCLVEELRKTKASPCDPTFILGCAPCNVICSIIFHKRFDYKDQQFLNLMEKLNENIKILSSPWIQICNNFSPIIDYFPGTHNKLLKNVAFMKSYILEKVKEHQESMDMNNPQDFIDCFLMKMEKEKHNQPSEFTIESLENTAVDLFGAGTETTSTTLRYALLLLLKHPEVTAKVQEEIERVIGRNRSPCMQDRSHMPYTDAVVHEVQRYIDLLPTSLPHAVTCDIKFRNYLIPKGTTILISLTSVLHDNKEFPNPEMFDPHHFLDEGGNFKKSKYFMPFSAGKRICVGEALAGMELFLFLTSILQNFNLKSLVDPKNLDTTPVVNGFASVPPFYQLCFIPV

Cytochrome P450 2C19 = Cytochrome P450 2C19 (Homo sapiens, UniProt P33261); assay: Inhibition of recombinant human microsomal CYP2C19 expressed in baculovirus infected BTI-TN-5B1-4 cell microsomes using CYP/Luciferin as substrate pre-incubated for 30 mins followed by NADPH regeneration mixture addition and measured after 30 mins by Promega P450-Glo assay; assay type: ADME
Chain of Cytochrome P450 2C19 (P33261 whole entry): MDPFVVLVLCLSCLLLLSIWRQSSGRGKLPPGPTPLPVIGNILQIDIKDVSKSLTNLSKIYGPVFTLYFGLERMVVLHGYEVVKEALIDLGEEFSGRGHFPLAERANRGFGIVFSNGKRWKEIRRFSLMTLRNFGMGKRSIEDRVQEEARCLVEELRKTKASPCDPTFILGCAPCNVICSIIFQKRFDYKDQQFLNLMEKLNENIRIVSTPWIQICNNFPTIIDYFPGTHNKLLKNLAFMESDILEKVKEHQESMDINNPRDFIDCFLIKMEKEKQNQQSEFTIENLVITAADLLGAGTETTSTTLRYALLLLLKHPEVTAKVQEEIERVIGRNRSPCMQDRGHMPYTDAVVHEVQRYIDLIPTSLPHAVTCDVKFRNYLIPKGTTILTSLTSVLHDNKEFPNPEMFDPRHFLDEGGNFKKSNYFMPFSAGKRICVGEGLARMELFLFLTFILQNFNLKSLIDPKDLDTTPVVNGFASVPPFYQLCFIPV

[7] = biological target: T2, Voltage-gated inwardly rectifying potassium channel KCNH2 (Homo sapiens, UniProt Q12809); assay: Inhibition of human ERG at 10 uM after 2 hrs by fluorescence polarization assay
T2 sequence (Q12809 whole entry): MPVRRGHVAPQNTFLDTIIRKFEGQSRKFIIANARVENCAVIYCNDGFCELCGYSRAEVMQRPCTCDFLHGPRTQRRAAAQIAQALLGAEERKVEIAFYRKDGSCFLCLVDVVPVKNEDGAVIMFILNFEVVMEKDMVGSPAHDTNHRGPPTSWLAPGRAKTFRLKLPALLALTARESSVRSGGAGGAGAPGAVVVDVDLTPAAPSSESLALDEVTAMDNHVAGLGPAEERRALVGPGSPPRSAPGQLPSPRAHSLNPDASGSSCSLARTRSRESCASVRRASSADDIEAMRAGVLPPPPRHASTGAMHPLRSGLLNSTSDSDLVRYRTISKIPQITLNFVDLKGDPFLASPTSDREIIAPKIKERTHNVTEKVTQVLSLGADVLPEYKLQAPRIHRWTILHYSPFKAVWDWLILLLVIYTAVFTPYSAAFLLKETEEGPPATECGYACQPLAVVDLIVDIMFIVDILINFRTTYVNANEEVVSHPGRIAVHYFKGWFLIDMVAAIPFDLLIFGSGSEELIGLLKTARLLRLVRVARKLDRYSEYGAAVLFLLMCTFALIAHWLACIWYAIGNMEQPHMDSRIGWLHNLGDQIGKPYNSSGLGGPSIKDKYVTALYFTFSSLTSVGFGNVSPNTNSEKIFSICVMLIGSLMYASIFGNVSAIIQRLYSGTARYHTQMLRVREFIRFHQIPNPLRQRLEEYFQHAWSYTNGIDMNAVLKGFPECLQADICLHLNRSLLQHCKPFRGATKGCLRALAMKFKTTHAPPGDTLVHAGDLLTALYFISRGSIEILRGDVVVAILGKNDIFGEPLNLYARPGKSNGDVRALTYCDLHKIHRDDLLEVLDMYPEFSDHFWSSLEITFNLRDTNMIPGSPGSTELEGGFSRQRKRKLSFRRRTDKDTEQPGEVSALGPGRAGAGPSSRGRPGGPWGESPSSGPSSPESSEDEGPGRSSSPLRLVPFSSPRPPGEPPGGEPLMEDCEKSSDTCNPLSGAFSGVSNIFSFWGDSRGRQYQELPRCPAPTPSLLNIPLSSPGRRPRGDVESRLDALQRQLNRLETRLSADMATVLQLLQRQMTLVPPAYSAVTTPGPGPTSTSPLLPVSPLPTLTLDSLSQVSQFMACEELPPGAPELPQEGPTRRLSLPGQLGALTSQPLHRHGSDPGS
Summary of the method: (§3)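 Single-concentration screen at 10 μM within an early in vitro ADME-tox panel, covering cytotoxicity in A549 cells and hERG inhibition.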

[8] = Total AUC in BALB/c mouse at 20 mg/kg, po by LC-MS/MS analysis; assay type: ADME, organism-based; parameters: dose 20 mg/kg, time AUCmax, route oral; conditions: in vivo; summary of the method: as §1
Albumin [9] = biological target: T1, Albumin; assay: Binding affinity to HSA assessed as absorption maxima for aggregate at 1.25 uM to 11.25 uM by UV-visible spectrophotometry; assay type: ADME; conditions: isolated protein; summary of the method: as §2
[10] = Total AUC in BALB/c mouse at 1 mg/kg, iv by LC-MS/MS analysis; assay type: ADME, organism-based; parameters: dose 1 mg/kg, time AUCmax, route intravenous; conditions: in vivo; summary of the method: as §1
[11] = Selectivity index, ratio of CC50 for cytotoxicity against human THP1 cells to EC50 for antitrypanosomal activity against Trypanosoma brucei bloodstream form; assay type: toxicity, cell-based; conditions: read-out: Ratio CC50/EC50
[12] = Aggregation behavior in phosphate buffer at pH 8 assessed as dimerization equilibrium constant at 1.25 uM to 11.25 uM by UV-visible spectrophotometry; assay type: physicochemical; conditions: pH 8, 1.25 µM; summary of the method: as §2
Albumin [13] = biological target: T1, Albumin; assay: Binding affinity to HSA assessed as emission maxima for HSA-complexed monomer at 1.25 uM to 11.25 uM by spectroflurometry; assay type: ADME; conditions: isolated protein; summary of the method: as §2
[14] = Tmax in BALB/c mouse at 1 mg/kg, iv by LC-MS/MS analysis; assay type: ADME, organism-based; conditions: in vivo; summary of the method: as §1
Albumin [15] = biological target: T1, Albumin; assay: Binding affinity to HSA assessed as absorption maxima for HSA-complexed monomer at 1.25 uM to 11.25 uM by UV-visible spectrophotometry; assay type: ADME; conditions: isolated protein; summary of the method: as §2
Cytochrome P450 3A4 = Cytochrome P450 3A4 (Homo sapiens, UniProt P08684); assay: Inhibition of recombinant human microsomal CYP3A4 expressed in baculovirus infected BTI-TN-5B1-4 cell microsomes using CYP/Luciferin as substrate pre-incubated for 30 mins followed by NADPH regeneration mixture addition and measured after 30 mins by Promega P450-Glo assay; assay type: ADME
Chain of Cytochrome P450 3A4 (P08684 whole entry): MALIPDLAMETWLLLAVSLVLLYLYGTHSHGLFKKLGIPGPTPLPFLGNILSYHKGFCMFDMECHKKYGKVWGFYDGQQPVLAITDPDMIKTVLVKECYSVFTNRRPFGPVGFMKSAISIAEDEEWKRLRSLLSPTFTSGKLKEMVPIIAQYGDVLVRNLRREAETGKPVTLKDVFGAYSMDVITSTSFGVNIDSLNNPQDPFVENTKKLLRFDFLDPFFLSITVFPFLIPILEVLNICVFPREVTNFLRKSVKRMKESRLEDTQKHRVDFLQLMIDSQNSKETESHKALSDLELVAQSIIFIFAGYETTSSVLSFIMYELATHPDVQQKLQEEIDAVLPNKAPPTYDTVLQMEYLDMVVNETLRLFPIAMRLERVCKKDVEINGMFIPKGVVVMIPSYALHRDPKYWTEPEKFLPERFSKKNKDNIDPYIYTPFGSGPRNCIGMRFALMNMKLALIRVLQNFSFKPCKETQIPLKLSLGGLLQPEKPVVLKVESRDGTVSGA

[16] = Aggregation behavior in phosphate buffer at pH 8 assessed as increase in emission spectra at 1.25 uM to 11.25 uM by spectroflurometry; assay type: physicochemical; conditions: pH 8, 1.25 µM; summary of the method: as §2
786-0 = assay: Mitochondrial toxicity in human 786-O cells at 10 uM after 6 hrs by MitoTracker Red chloromethyl-X-rosamine based assay; assay type: cell-based; conditions: 786-0, 6 h
[17] = biological target: T2, Voltage-gated inwardly rectifying potassium channel KCNH2; assay: Inhibition of human ERG after 2 hrs by fluorescence polarization assay
[18] = Cmax in BALB/c mouse at 1 mg/kg, iv by LC-MS/MS analysis; assay type: ADME, organism-based; parameters: dose 1 mg/kg, route intravenous; conditions: in vivo; summary of the method: as §1
hERG = assay: Selectivity ratio of IC50 for inhibition of human ERG to EC50 for antitrypanosomal activity against Trypanosoma brucei bloodstream form; assay type: toxicity; conditions: read-out: Ratio IC50/EC50
Albumin [19] = biological target: T1, Albumin; assay: Binding affinity to HSA assessed as emission maxima for free monomer at 1.25 uM to 11.25 uM by spectroflurometry; assay type: ADME; conditions: isolated protein; summary of the method: as §2
Albumin [20] = biological target: T1, Albumin; assay: Binding affinity to HSA assessed as emission maxima for aggregate at 1.25 uM to 11.25 uM by spectroflurometry; assay type: ADME; conditions: isolated protein; summary of the method: as §2
Cytochrome P450 1A2 = biological target: T3, Cytochrome P450 1A2 (Homo sapiens, UniProt P05177); assay: Inhibition of recombinant human microsomal CYP1A2 expressed in baculovirus infected BTI-TN-5B1-4 cell microsomes using CYP/Luciferin as substrate pre-incubated for 30 mins followed by NADPH regeneration mixture addition and measured after 30 mins by Promega P450-Glo assay; assay type: ADME
T3 sequence (P05177 whole entry): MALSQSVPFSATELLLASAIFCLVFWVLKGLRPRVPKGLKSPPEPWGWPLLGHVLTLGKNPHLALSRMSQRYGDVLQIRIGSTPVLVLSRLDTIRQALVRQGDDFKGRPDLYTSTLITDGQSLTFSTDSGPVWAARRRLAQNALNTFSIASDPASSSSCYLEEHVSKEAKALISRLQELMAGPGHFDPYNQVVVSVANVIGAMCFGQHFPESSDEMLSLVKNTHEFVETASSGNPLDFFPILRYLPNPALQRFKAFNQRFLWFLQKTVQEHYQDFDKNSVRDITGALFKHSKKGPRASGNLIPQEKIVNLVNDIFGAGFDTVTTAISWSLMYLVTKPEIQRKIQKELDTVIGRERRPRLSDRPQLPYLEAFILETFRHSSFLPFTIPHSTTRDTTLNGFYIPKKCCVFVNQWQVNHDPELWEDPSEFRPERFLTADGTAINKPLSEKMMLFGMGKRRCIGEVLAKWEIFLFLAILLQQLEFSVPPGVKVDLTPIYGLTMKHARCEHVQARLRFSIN

[21] = Aggregation behavior in phosphate buffer at pH 8 assessed as increase in absorption spectra at 1.25 uM to 11.25 uM by UV-visible spectrophotometry; assay type: physicochemical; conditions: pH 8, 1.25 µM; summary of the method: as §2
[22] = Half life in BALB/c mouse at 20 mg/kg, po by LC-MS/MS analysis; assay type: ADME, organism-based; conditions: in vivo; summary of the method: as §1
[23] = Cytotoxicity against human A549 cells assessed as cell growth at 10 uM after 48 hrs by cell-titer-Glo assay relative to control; assay type: cell-based; conditions: read-out: Activity; summary of the method: as §3
Trypanosoma brucei [24] = assay: Antitrypanosomal activity against Trypanosoma brucei bloodstream form assessed as parasite growth inhibition at 10 uM after 72 hrs by resazurin dye-based assay relative to control; assay type: functional; conditions: read-out: GI
Summary of the method: (§4)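 T. brucei bloodstream forms were screened first. Compounds giving over 70% parasite growth inhibition then went to a full dose–response curve to derive EC50. Pentamidine was the reference.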

Trypanosoma brucei [25] = assay: Antitrypanosomal activity against Trypanosoma brucei bloodstream form after 72 hrs by resazurin dye-based assay relative to control; assay type: functional, organism-based; summary of the method: as §4

COc1ccc2c(=O)c(O)c(-c3ccc4c(c3)OCO4)oc2c1
Cmax [1]: 910 nM
Tmax [2]: 0.5 h
half-life [3]: 19.8 h
IC50 (Cytochrome P450 2D6): 0.05 µM
Activity (Albumin [4]): 360 nm
CC50 [5]: > 100 µM
Kb (Albumin [6]): 2.5 ×10⁵ /M
IC50 (Cytochrome P450 2C9): 1.6 µM
IC50 (Cytochrome P450 2C19): 1.5 µM
inhibition (INH) [7]: Not Active
AUC [8]: 8.65 µM·h
Activity (Albumin [9]): 325 nm
AUC [10]: 9.99 µM·h
selectivity ratio [11]: 250
Ke [12]: 1.8 ×10⁵ /M
Activity (Albumin [13]): 540 nm
Tmax [14]: 1 h
Activity (Albumin [15]): 360 nm
IC50 (Cytochrome P450 3A4): 6 µM
Activity [16]: Active
Activity (786-0): Non-Toxic
IC50 [17]: > 100 µM
Cmax [18]: 1080 nM
selectivity ratio (hERG): > 250
Activity (Albumin [19]): 475 nm
Activity (Albumin [20]): 560 nm
IC50 (Cytochrome P450 1A2): 0.4 µM
Activity [21]: Active
half-life [22]: 45.4 h

COc1ccc2c(=O)c(OC(=O)C(C)C)c(-c3ccc4c(c3)OCO4)oc2c1
viability at 48 h, 10 µM [23]: < 0%
inhibition of growth at 10 µM (Trypanosoma brucei [24]): 98%
CC50 [5]: < 12.5 µM
inhibition (INH) [7]: Not Active
selectivity ratio [11]: 24
Activity (786-0): Non-Toxic
EC50 (Trypanosoma brucei [25]): 0.5 µM

Cc1ccc2c(=O)c(O)c(-c3ccc4c(c3)OCO4)oc2c1
inhibition of growth at 10 µM (Trypanosoma brucei [24]): 99%
CC50 [5]: 12.5 to 25 µM
inhibition (INH) [7]: Not Active
selectivity ratio [11]: 31
Activity (786-0): Non-Toxic
EC50 (Trypanosoma brucei [25]): 0.4 µM

O=c1c(O)c(-c2ccc3c(c2)OCO3)oc2ccccc12
inhibition of growth at 10 µM (Trypanosoma brucei [24]): 100%
CC50 [5]: 12.5 to 25 µM
inhibition (INH) [7]: Not Active
selectivity ratio [11]: 4
Activity (786-0): Non-Toxic
EC50 (Trypanosoma brucei [25]): 2.9 µM

O=c1c(O)c(-c2ccc3c(c2)OCO3)oc2cc(F)ccc12
inhibition of growth at 10 µM (Trypanosoma brucei [24]): 98%
CC50 [5]: < 12.5 µM
inhibition (INH) [7]: Not Active
selectivity ratio [11]: 8
Activity (786-0): Non-Toxic
EC50 (Trypanosoma brucei [25]): 2.4 µM

COc1ccc2c(=O)c(OC(=O)C3CCCCC3)c(-c3ccc4c(c3)OCO4)oc2c1
inhibition of growth at 10 µM (Trypanosoma brucei [24]): 98%
CC50 [5]: 12.5 to 25 µM
inhibition (INH) [7]: Not Active
selectivity ratio [11]: 25
Activity (786-0): Non-Toxic
EC50 (Trypanosoma brucei [25]): 0.5 µM

O=c1c(O)c(-c2ccc3c(c2)OCO3)oc2cc(Cl)ccc12
viability at 48 h, 10 µM [23]: < 0%
inhibition of growth at 10 µM (Trypanosoma brucei [24]): 83%
CC50 [5]: < 12.5 µM
inhibition (INH) [7]: Not Active
selectivity ratio [11]: 3
Activity (786-0): Non-Toxic
EC50 (Trypanosoma brucei [25]): 3.8 µM

Cc1ccc2oc(-c3ccc4c(c3)OCO4)c(O)c(=O)c2c1
inhibition of growth at 10 µM (Trypanosoma brucei [24]): 99%
CC50 [5]: < 12.5 µM
inhibition (INH) [7]: Not Active
selectivity ratio [11]: 3
Activity (786-0): Non-Toxic
EC50 (Trypanosoma brucei [25]): 4.1 µM
